Values joined by “and” are separate entries in the source; they are usually repeats but may differ in a detail not shown here. Identical values can stand only once. Like-named read-outs stand apart in the source and are kept apart here.

The results in this text go back to publication PMC2857698 (Biochemistry, 2010).

For one assay, the system named is EH domain of EHD1. The assay is described as follows: ITC of NPF peptides binding to EHD1 EH. Details: species or system mouse. The note with it: ITC, 25 mM MOPS pH 7.0, 1 mM CaCl2. In a few lines: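 Mouse EHD1 EH domain (V437–E534) expressed as a GST fusion, purified on glutathione resin and thrombin-cleaved on beads. Protein and peptides were dialysed at 4°C against 25 mM MOPS pH 7.0, 1 mM CaCl2, with KCl varied where applicable. ITC was run at 20°C unless stated (5–25°C), with 50–200 μM protein in the cell and peptide titrant 10-fold higher. Single-site fit gave Ka, n and ΔH; ΔG = −RTlnKa, and TΔS came from ΔG = ΔH − TΔS.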

Assay [1] has as its target Rsn5-NPF1 peptide (first NPF motif of Rabenosyn-5) (UniProt Q9H1K0). The assay is described as follows: ITC. Particulars: pH 7.0; 20 C; 0 mM KCl added; 1 mM CaCl2; 25 mM MOPS pH 7.0.
For assay [2] the target is unchanged. The assay is described as follows: ITC. The note with it: pH 7.0; 20 C; 0 mM KCl added; 1 mM CaCl2; 25 mM MOPS pH 7.0. The source holds these as a separate data set.
Assay [3] has as its target EH domain of EHD1 (mouse), residues V437 to E534 (mouse) (UniProt Q9WVK4).
Assay [4] concerns the target T1, EH domain of EHD1 (mouse), residues V437 to E534 (mouse, UniProt Q9WVK4 437-534).
T1 sequence (looked up): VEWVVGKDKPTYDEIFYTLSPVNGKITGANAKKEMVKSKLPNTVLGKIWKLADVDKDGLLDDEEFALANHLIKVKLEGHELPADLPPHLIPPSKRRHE
The assay is described as follows: ITC. For orientation: ITC needs no label: the signal is the heat of the interaction.

The target in assay [5] is T1, EH domain of EHD1 (mouse), residues …. The assay is described as follows: ITC. This is another data set of the same source.
Assay [6] has the same target. The assay is described as follows: ITC. This is another data set of the same source.
The target is the same in assay [7]. The assay is described as follows: ITC. This is another data set of the same source.
For assay [8] the target is unchanged. The assay is described as follows: ITC. The source holds these as a separate data set.
Assay [9] has the same target. The assay is described as follows: ITC. This is another data set of the same source.
The target is the same in assay [10]. The assay is described as follows: ITC. This is another data set of the same source.
For assay [11] the target is unchanged. The assay is described as follows: ITC. This is another data set of the same source.
In a further assay the target is T2, EH domain of Reps1.
T2 chain: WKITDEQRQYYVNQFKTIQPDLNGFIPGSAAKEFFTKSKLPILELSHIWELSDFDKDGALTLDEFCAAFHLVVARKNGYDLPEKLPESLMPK
The assay is described as follows: ITC.

In assay [12] the target is T1, EH domain of EHD1 (mouse), residues …. The assay is described as follows: ITC. This is another data set of the same source.
Assay [13] has the same target. The assay is described as follows: ITC. This is another data set of the same source.
Assay [14] shares this target. The assay is described as follows: ITC. The source holds these as a separate data set.
Assay [15] shares this target. The assay is described as follows: ITC. This is another data set of the same source.
Assay [16] shares this target. The assay is described as follows: ITC. The source holds these as a separate data set.

Chain of Rsn5-NPF1 peptide (first NPF motif of Rabenosyn-5) (Q9H1K0 whole entry, looked up, tested part not stated): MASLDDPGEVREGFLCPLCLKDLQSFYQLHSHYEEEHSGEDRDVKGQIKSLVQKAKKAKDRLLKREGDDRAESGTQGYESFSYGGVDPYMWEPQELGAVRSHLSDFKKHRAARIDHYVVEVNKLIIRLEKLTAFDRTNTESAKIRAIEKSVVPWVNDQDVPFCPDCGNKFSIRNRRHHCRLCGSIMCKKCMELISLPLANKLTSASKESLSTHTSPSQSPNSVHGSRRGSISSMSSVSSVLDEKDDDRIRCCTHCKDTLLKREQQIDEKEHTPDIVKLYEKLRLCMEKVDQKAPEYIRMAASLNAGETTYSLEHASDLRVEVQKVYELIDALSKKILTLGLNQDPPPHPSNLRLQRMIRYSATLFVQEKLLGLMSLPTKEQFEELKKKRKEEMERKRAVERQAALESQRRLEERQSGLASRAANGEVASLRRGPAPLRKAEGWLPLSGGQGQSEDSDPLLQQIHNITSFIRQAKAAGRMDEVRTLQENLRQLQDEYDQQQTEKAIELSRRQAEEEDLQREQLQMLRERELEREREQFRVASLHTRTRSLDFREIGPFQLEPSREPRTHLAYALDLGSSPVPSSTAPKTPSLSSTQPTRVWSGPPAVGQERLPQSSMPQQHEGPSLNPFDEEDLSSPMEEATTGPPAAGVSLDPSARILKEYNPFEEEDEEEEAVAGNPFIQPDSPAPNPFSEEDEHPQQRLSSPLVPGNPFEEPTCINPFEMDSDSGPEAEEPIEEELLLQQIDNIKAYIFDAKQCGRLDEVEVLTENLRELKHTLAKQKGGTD

Take Ac-YESTNPFTAK-NH2 [Rfp2-NPF2]: the Ka in the assay with EH domain of EHD1 (5.0 °C) is 17800 M⁻¹; in the assay with EH domain of EHD1 (10.0 °C), 12800 M⁻¹; in the assay on EH domain of EHD1 (15.0 °C), 9390 M⁻¹; in the assay with EH domain of EHD1 (20 °C, KCl 75.0 mM), 6460 M⁻¹; in the assay on EH domain of EHD1 (20 °C, KCl 150.0 mM), 6910 M⁻¹; in the assay on EH domain of EHD1 (20 °C, KCl 300.0 mM) it was 7490 M⁻¹. In addition, the Ka in the assay with EH domain of EHD1 (20 °C, KCl 450.0 mM) was determined as 7810 M⁻¹; with EH domain of EHD1 (25.0 °C) it was 4700 M⁻¹. The TΔS with EH domain of EHD1 (5.0 °C) is -3.867 kcal/mol; in the assay on EH domain of EHD1 (10.0 °C) it was -4.729 kcal/mol; with EH domain of EHD1 (15.0 °C), -5.562 kcal/mol; in the assay with EH domain of EHD1 (20.0 °C), -6.802 kcal/mol; in the assay with EH domain of EHD1 (20 °C, KCl 75.0 mM) it was -6.744 kcal/mol; in the assay on EH domain of EHD1 (20 °C, KCl 150.0 mM) it was -6.802 kcal/mol. The TΔS in the assay with EH domain of EHD1 (20 °C, KCl 300.0 mM) is -6.568 kcal/mol; in the assay with EH domain of EHD1 (20 °C, KCl 450.0 mM) it was -6.069 kcal/mol; in the assay with EH domain of EHD1 (25.0 °C), -8.32 kcal/mol. The ΔH in the assay with EH domain of EHD1 (5.0 °C) was -9.279 kcal/mol; with EH domain of EHD1 (10.0 °C), -10.04 kcal/mol; in the assay on EH domain of EHD1 (15.0 °C), -10.79 kcal/mol; in the assay with EH domain of EHD1 (20.0 °C) it was -11.92 kcal/mol; in the assay with EH domain of EHD1 (20 °C, KCl 75.0 mM), -11.84 kcal/mol; in the assay on EH domain of EHD1 (20 °C, KCl 150.0 mM), -11.96 kcal/mol. In addition, the ΔH was -11.77 kcal/mol with EH domain of EHD1 (20 °C, KCl 300.0 mM); -11.29 kcal/mol in the assay with EH domain of EHD1 (20 °C, KCl 450.0 mM); -13.32 kcal/mol in the assay with EH domain of EHD1 (25.0 °C). Further, the ΔS is listed as −13.9 cal mol^−1 K^−1 with EH domain of EHD1 (5.0 °C); −16.7 cal mol^−1 K^−1 with EH domain of EHD1 (10.0 °C); −19.3 cal mol^−1 K^−1 with EH domain of EHD1 (15.0 °C); −23.2 cal mol^−1 K^−1 with EH domain of EHD1 (20.0 °C); −23.0 cal mol^−1 K^−1 in the assay with EH domain of EHD1 (20 °C, KCl 75.0 mM); −23.2 cal mol^−1 K^−1 in the assay with EH domain of EHD1 (20 °C, KCl 150.0 mM). For the same molecule, the ΔS is recorded as −22.4 cal mol^−1 K^−1 with EH domain of EHD1 (20 °C, KCl 300.0 mM); −20.7 cal mol^−1 K^−1 in the assay with EH domain of EHD1 (20 °C, KCl 450.0 mM); −27.9 cal mol^−1 K^−1 with EH domain of EHD1 (25.0 °C). Moreover, the ΔG is -5.316 kcal/mol with EH domain of EHD1 (10.0 °C); -5.233 kcal/mol with EH domain of EHD1 (15.0 °C); -5.122 kcal/mol in the assay with EH domain of EHD1 (20.0 °C); -5.106 kcal/mol with EH domain of EHD1 (20 °C, KCl 75.0 mM); -5.145 kcal/mol with EH domain of EHD1 (20 °C, KCl 150.0 mM); -5.192 kcal/mol in the assay with EH domain of EHD1 (20 °C, KCl 300.0 mM). The ΔG with EH domain of EHD1 (20 °C, KCl 450.0 mM) was -5.217 kcal/mol; with EH domain of EHD1 (25.0 °C) it was -5.005 kcal/mol.

In the case of “EHD1 EH domain (EH domain-containing protein 1, C-terminal EH domain)”, the ΔH in assay [1] and in assay [2] was -11.3 kcal/mol each time.

With “Rabenosyn-5 peptide containing two NPF motifs”, in [3], the stoichiometry N is 2.

Ac-YESTNPFTAK-NH2 [Rfp2-NPF2, peptide of NPF2 of Rab11-Fip2 (Ac-YESTNPFTAK-NH2)]: the Ka in assay [4] was 6460 M⁻¹; in [5], 12800 M⁻¹; in assay [6], 9390 M⁻¹; in [7], 17800 M⁻¹; in [8], 7490 M⁻¹; in assay [9] it was 6640 M⁻¹ and 7030 M⁻¹. Further, the Ka stood at 6910 M⁻¹ in assay [10], 4700 M⁻¹ in assay [11], 2000 M⁻¹ with EH domain of Reps1 and 7810 M⁻¹ in assay [12]. Besides, the dH is -11.8 kcal/mol in [4]; -10 kcal/mol in [5]; -10.8 kcal/mol in assay [6]; -9.28 kcal/mol in assay [7]; -11.8 kcal/mol in assay [8]; -11.9 kcal/mol and -11.8 kcal/mol in assay [9]. The values for the dH in [10], in assay [11] and in assay [12] were -12 kcal/mol, -13.3 kcal/mol and -11.3 kcal/mol, respectively. For the same molecule, the “stoichiometry N” value is 0.96 in assay [4]; 1.02 in assay [5]; 1.03 in assay [6]; 0.97 in assay [7]; 0.99 in [8]; 1.03 and 1.01 in [9]. The “stoichiometry N” value came to 1.02 in assay [10], 0.99 in [11] and 1.04 in assay [12].

Turning to Ac-GPSLNPFDEED-NH2 [Rsn5-NPF1, peptide of NPF1 of Rabenosyn-5 (Ac-GPSLNPFDEED-NH2)], the Ka came to 115000 M⁻¹ in [4]; 1.71e+06 M⁻¹ in [5]; 1.1e+06 M⁻¹ in [6]; 2.03e+06 M⁻¹ in [7]; 86500 M⁻¹ in assay [13]; 24800 M⁻¹ in assay [8]. The Ka in assay [14] is 65000 M⁻¹; in assay [9] it was 814000 M⁻¹ and 861000 M⁻¹; in assay [15], 302000 M⁻¹; in assay [10] it was 53000 M⁻¹; in [16], 168000 M⁻¹; in assay [11] it was 606000 M⁻¹. Besides, the Ka worked out at 2000 M⁻¹ with EH domain of Reps1 and 17800 M⁻¹ in assay [12]. Also, the dH in assay [4] was -10.3 kcal/mol; in [5], -9.68 kcal/mol; in [6] it was -10.4 kcal/mol; in assay [7] it was -8.99 kcal/mol; in assay [13] it was -10.9 kcal/mol; in assay [8] it was -10.3 kcal/mol. Moreover, the dH in [14] is -10.5 kcal/mol; in assay [9], -11.3 kcal/mol; in assay [15] it was -10.4 kcal/mol; in assay [10] it was -10.5 kcal/mol; in assay [16], -10.4 kcal/mol; in [11], -11.9 kcal/mol. Further, in assay [12], the dH is -10.4 kcal/mol. For the same molecule, the “stoichiometry N” value in assay [4] worked out at 0.95; in [5], 0.98; in assay [6], 0.99; in assay [7], 0.98; in assay [13], 0.99; in [8], 1.04. Also, the “stoichiometry N” value is 1.05 in assay [14]; 0.98 and 1.02 in [9]; 0.97 in [15]; 1.09 in assay [10]; 0.97 in assay [16]; 0.98 in [11]. For the same molecule, in assay [12], the “stoichiometry N” value is 1.04.

For orientation: stoichiometry N means the number of molecules, sites or subunits per partner or assembly.
